CHOP UPR activ = apoptotic UPR (CHOP) activation | activation, % at 10 µM | 0.34% of 330,000 active | CHO-CHOP luciferase reporter, luminescence; percent of tunicamycin response over DMSO baseline;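 active = at 10 µM dose, activation of 40% or more, normalized to positive control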;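 also: 100% = tunicamycin at 10 µg/mL and 0% = DMSO alone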
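System: CHO-CHOP luciferase reporter cell line | Buffer or medium: F12 medium containing 10% fetal bovine serum | Doses: One dose, 10 µM in 0.5% DMSO | Times: 6 h compound exposure at 37 °C after overnight seeding | Signal: Luciferase luminescence | Read-out: % activation vs tunicamycin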
pCIP destab = p/CIP protein destabilization; Q05BA5; F442A p/CIP-EGFP cells, EGFP fluorescence, 16 h; decrease of EGFP signal, % at 10 µM; 0.01% of 290,000 active; AID 1984;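 active = EGFP signal decrease of at least 30% at 10 µM or well 3 SD below plate mean, unless failing retest; inactive = the rest, including hits failing retest or dose response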
Target sequence (Q05BA5 1-1403): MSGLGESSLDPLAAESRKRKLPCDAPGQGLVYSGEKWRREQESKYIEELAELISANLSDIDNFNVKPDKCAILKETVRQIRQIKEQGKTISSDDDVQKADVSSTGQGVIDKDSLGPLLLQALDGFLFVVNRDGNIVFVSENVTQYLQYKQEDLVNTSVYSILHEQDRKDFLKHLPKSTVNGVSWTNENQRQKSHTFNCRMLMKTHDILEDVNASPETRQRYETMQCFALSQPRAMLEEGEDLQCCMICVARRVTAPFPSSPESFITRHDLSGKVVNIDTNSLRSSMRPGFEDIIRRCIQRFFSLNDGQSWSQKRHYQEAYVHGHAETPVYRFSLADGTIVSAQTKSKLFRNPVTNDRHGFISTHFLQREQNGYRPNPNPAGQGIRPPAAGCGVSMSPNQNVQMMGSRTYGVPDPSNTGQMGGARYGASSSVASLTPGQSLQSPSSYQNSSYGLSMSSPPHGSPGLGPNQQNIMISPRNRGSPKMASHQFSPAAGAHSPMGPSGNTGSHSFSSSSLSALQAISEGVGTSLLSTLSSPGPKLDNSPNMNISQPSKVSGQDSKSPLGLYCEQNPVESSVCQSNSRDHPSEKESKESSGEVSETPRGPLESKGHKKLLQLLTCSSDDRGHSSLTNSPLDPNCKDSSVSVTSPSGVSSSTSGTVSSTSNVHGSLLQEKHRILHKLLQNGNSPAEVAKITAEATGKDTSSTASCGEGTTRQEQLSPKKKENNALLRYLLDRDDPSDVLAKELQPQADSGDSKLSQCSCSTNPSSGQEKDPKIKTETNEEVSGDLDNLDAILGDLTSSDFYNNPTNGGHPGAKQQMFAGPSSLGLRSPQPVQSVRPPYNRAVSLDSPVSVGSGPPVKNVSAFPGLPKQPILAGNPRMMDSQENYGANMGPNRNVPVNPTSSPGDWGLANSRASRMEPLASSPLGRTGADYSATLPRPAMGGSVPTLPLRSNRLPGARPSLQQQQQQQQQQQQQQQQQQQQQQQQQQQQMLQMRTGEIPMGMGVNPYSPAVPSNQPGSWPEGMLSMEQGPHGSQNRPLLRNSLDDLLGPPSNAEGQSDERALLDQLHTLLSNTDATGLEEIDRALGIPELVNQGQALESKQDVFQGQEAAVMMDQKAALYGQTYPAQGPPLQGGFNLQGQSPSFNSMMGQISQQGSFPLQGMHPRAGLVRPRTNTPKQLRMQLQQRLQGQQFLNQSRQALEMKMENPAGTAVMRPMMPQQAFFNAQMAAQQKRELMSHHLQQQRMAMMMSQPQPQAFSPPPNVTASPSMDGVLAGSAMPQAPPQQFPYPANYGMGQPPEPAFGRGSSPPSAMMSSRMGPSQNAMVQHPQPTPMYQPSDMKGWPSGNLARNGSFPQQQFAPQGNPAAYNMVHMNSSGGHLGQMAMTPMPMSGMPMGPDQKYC
Dynein transport = dynein cargo transport inhibition; 3617.4 mouse cells, GR-EGFP nuclear translocation imaging; test concentration mostly 20 µM; stimulated with dexamethasone, 1 µM; active compounds read low; z-score, hits read low; 0.47% of 220,000 active; AID 1381;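 active = plate z-score of nuclear minus cytoplasmic receptor signal below a set negative limit, without overly bright fluorescence or cell loss, cut at about -3.5 in these data, passing the limit was not always enough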;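 also: z-score of nuclear minus cytoplasmic ring GR-EGFP intensity difference per well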
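Buffer or medium: tet-free, stripped-serum medium; Also added: dexamethasone, 1.0 µM final; Technique: high-content fluorescence imaging after fixation; Times: 48 h induction, 1 h compound, 30 min dex at 37 °C; Read-out: per-cell GR-EGFP intensity, nucleus versus surrounding cytoplasmic ring, well-averaged.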
B2AR ag = human beta-2 adrenergic receptor agonism by FAP; AID 504454; Am2.2-beta2AR cells, FAP receptor internalization, flow cytometry; P07550; 0.43% of 340,000 active; response, % (no concentration beside the values);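 active = response above a set limit, near 3 SD of response in nonfluorescent compounds, cut at about 42% in these data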
CHOP inh = blocks CHOP induction under ER stress; CHO-K1 CHOP-promoter luciferase, tunicamycin-induced, 15-18 h; inhibition, % at 10 µM; 3.8% of 220,000 active; AID 2732;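 active = compounds that reduced the stress-induced luciferase reporter signal by more than about 70% of percent inhibition, limit read from the data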;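 also: 0% = tunicamycin plus vehicle and 100% = wells without tunicamycin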
UPR XBP1 act = adaptive UPR (XBP1) activation | CHO-XBP1 luciferase reporter, IRE1-XBP1 UPR activation, luminescence; percent of tunicamycin response, DMSO as zero | activation, % at 20 µM | 0.33% of 330,000 active | AID 463104;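 active = versus positive control, 20 µM dose yields 30% or more activation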;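 also: 100% = tunicamycin at 10 µg/mL and 0% = DMSO only wells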
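Assay system: IRE1-XBP1 luciferase reporter CHO line. Input: 1000 cells/well. Buffer or medium: F12 with 10% serum. Doses: 20 µM, 1% DMSO. Times: overnight seeding at 37 °C, 6 h compound treatment at 37 °C. Technique: Steady-Glo luciferase glow luminescence, 10 min after reagent addition.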
An asterisk follows results filed as active; nt = not tested or not shown. The sample as a whole holds a higher share of hits than the screen did.

SMILES	CHOP UPR activ	pCIP destab	Dynein transport	B2AR ag	CHOP inh	UPR XBP1 act
Cc1ccc2nc(-c3cc(N)cc(N)c3)oc2c1	-1.4	-6.4	-1.74	2.9	79.0*	-1.9
O=C(COC(=O)CCc1c[nH]c2ccccc12)NC(c1ccccc1)c1ccccc1	2.2	-4.5	-0.0865	3.7	29.2	0.2
CC1CCc2cc(F)cc3c(O)c(C(=O)NCC4CCCO4)c(=O)n1c23 (stereo unspecified)	-2.2	1.8	-0.667	-8.8	76.7*	-1.8
Cc1c(C(=O)N2CCC(C)CC2)oc2ccc(S(=O)(=O)N3CCC4(CC3)OCCO4)cc12	-1.8	-2.9	-0.636	8.7	13.9	-2.8
CCN(CC)C(=O)c1[nH]cnc1C(=O)Nc1cccc(C)c1	3.0	nt	nt	3.8	nt	-1.6
O=C(Nc1ccc(SC(F)F)cc1)C1=CC=CN2CCS(=O)(=O)N=C12	1.1	nt	nt	-0.5	nt	-0.3
CCCCCCCC/C=C\CCCCCCCC(=O)NCCO	-2.3	nt	nt	5.5	30.8	-1.4
COc1ccc(-c2cc(=O)c3ccc(O)cc3o2)cc1	nt	nt	nt	13.5	nt	nt
O=C(O)C1(Cc2nc3ccccc3[nH]2)CCCC1	1.3	9.7	nt	5.4	nt	4.2
CCCCC(=O)NC(c1ccccc1OC)c1ccc2cccnc2c1O (stereo unspecified)	-0.6	-0.3	-0.136	5.3	72.3*	3.6
O=C(Nc1ccc2c(c1)OCO2)c1cc2ncc(Br)cn2n1	nt	-1.9	2.91	9.5	3.4	nt
CCN(CC)CCCN=Cc1c(-c2ccccc2)[nH]n(-c2nc3ccccc3s2)c1=O	0.1	5.0	0.824	-3.8	-18.3	-0.8
O=C(O)Cc1cn(-c2ccccc2)nc1-c1ccccc1	0.4	2.6	-0.761	-0.8	7.2	-2.4
COc1ccc(/C=C(/NC(=O)c2ccco2)C(=O)N2CCCCC2)cc1	-0.1	-6.7	nt	-6.4	nt	-3.4
O=c1n(Cc2ccccc2F)c2ccccc2n1Cc1ccccc1F	0.4	-6.6	-1.26	5.0	73.8*	-0.5
C=CCN1C(=O)C(CC(=O)Nc2ccc(OCCC)cc2)N(CCCN2CCN(Cc3ccccc3)CC2)C1=S (stereo unspecified)	3.8	2.1	0.011	35.3	94.0*	7.2
CCOC(=O)c1ccc(NC(=O)NNS(=O)(=O)c2cc(OC)ccc2OC)cc1	0.5	-1.8	nt	3.3	nt	-5.5
CC(C)Sc1nc2c(cnn2-c2ccc(F)cc2)c(=O)[nH]1	-1.7	1.9	-0.984	2.0	67.3	3.2
C[C@H](CO)N1C[C@H](C)[C@@H](CN(C)C(=O)Nc2ccc3c(c2)OCO3)Oc2c(NS(=O)(=O)c3ccc(F)cc3)cccc2C1=O	1.5	nt	nt	-9.1	nt	-2.3
COc1ccc(-c2noc(CCCC(=O)O)n2)cc1	-6.6	-19.8	1.6	3.8	83.7*	-4.8
COC(=O)C1=C(O)/C(=C\c2cc(C)n(-c3ccc(F)cc3)c2C)N=C1C	0.0	3.6	-1.12	68.9*	5.5	-2.8
COc1cc(OC)c(OC)cc1CNC(=O)c1cc(=O)c2ccccc2o1	0.3	11.3	nt	-2.7	nt	-0.3
N#Cc1ccc(-c2ccc(F)cc2)nc1Oc1ccc(F)cc1	-1.1	-15.5	-0.374	0.2	81.3*	-1.9
Cc1[nH]c2ccccc2c1/C=N/NC(=O)CCC(=O)NCc1ccccc1	-0.8	-11.0	-0.0713	-5.3	-0.3	2.3
COc1ccc(N2CCN(C(=O)c3ccc(S(=O)(=O)NCc4ccco4)cc3)CC2)cc1	1.0	nt	nt	4.2	nt	-1.8
SMILES	CHOP UPR activ	pCIP destab	Dynein transport	B2AR ag	CHOP inh	UPR XBP1 act
NC(=O)c1ccc(N2CCN(S(=O)(=O)c3cccs3)CC2)c([N+](=O)[O-])c1	4.9	nt	nt	8.0	nt	7.8
CCOC(=O)c1[nH]c(COC(=O)c2ccccc2NC(=O)c2ccco2)c(C(=O)OCC)c1C	9.4	-2.8	-1.11	-1.1	81.3*	-0.6
Nc1nc(OCC(F)(F)F)cc(Oc2ccccc2F)n1	2.5	-9.9	-0.541	3.6	45.9	-2.5
O=C(/C=C/c1ccccc1O)c1ccco1	8.1	0.2	nt	25.5	nt	16.6
Cc1cc(C)c2nc(SCC(=O)NCCC3=CCCCC3)cc(C)c2c1	1.3	5.2	0.0492	-2.0	92.4*	0.0
COC(=O)c1c(NC(=O)CN2CCN(Cc3ccc4c(c3)OCO4)CC2)sc(C)c1C	-0.4	-1.7	-1.1	20.1	79.5*	-1.4
CC(C)C1C(c2ccccc2)N(C)C(c2ccccc2)CC1(O)c1ccccc1 (stereo unspecified)	0.8	-15.6	-0.965	33.6	73.1*	1.9
COCCn1c(SCC(=O)Nc2ccc(F)cc2)nc2c(oc3ccccc32)c1=O	-1.3	-11.5	0.615	-3.3	84.3*	1.4
CCCCOC(=O)Nc1ccc(S(=O)(=O)Nc2ccc([N+](=O)[O-])cc2)cc1	2.7	10.4	-0.223	1.2	-2.2	-0.2
O=C(/C=C/c1ccc(Cl)c([N+](=O)[O-])c1)Nc1ccc(N2CCCC2)c(Cl)c1	4.9	9.6	-1.28	7.4	96.0*	9.5
CC(C)C1C(c2ccccc2)NC(c2ccccc2)CC1(O)c1ccc(F)cc1 (stereo unspecified)	1.0	-4.7	1.32	0.0	80.2*	-2.2
Cc1ccc(-c2oc3ccccc3c(=O)c2O)cc1	6.3	-8.2	0.397	-1.8	71.8*	6.2
CC1CCCCN1C(=O)/C(=C\c1ccccc1)c1ccccc1 (stereo unspecified)	2.1	1.6	0.00689	-2.4	88.5*	-0.9
COC(=O)CC/C(C)=N\Nc1ccc([N+](=O)[O-])cc1[N+](=O)[O-]	5.1	4.9	-0.989	0.7	75.1*	1.3
CCN1C(=O)S/C(=C/c2ccsc2)C1=O	3.7	-12.3	-1.01	25.4	13.4	0.6
Cc1cc(C)c(NC(=O)Cn2nnc(C(=O)NCc3cccs3)c2N)c(C)c1	0.1	12.5	0.00217	-6.2	84.9*	-2.9
Cc1cc(C)n(C(N)=NC(=O)c2ccc([N+](=O)[O-])cc2)n1	5.1	42.2*	0.336	3.9	-4.8	-0.1
CCc1ccc(-c2nnn(CCC(=O)OC)n2)cc1	-6.7	-32.0	-0.487	4.4	75.4*	-2.7
CNC(=O)N1c2ccccc2CCc2ccccc21	-1.2	-12.0	nt	3.4	nt	-0.8
CCOc1ccc(OCC)c(NS(=O)(=O)c2cccc3nsnc23)c1	0.7	2.6	-0.507	-3.1	83.2*	1.0
O=C(CSCc1ccc(Cl)cc1)N/N=C/c1ccccc1	-1.0	-13.3	-0.218	-6.2	-9.6	0.4
COc1ccc(S(=O)(=O)N2CCOCC2)cc1N=Nc1sc(N)nc1-c1ccccc1	-0.6	0.3	1.36	6.3	21.4	-0.5
ClC1(CNc2ccccc2)CCN(Cc2ccccc2)CC1	0.6	nt	nt	3.8	nt	1.4
Cc1sc2ncnc(NCC3COc4ccccc4O3)c2c1C (stereo unspecified)	nt	-11.3	-0.214	-2.0	76.1*	nt

Assay outcomes from PubChem.
